Test results: ChEMBL document CHEMBL1275265, “Synthesis and biological evaluation of N-antipyrine-4-substituted amino-3-chloromaleimide derivatives” (Eur J Med Chem, 2010)
≈ marks a conversion by molar mass, not a printed value. Calls of active or inactive are those of the source. The calls are words filed in the database; no cut-off is given here.

Legend:
[1] = tested on: Salmonella typhimurium; assay: Antibacterial activity against Salmonella Typhimurium ATCC 14028 at < 100 ug/mL by agar dilution method; type: functional, organism-based; conditions: Salmonella enterica subsp. enterica serovar Typhimurium
How it was run: (§1)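 Agar dilution on 1 mL Mueller-Hinton agar slants. Compounds were serially two-fold diluted in DMSO (final DMSO ≤2%) to give 10–100 µg/mL in the medium. Bacteria were grown on MHA at 35 °C for 24 h, suspended in 0.86% saline at 1.5 × 10^8 cell/mL (0.5 McFarland), and 1 µL was added per slant. Slants were incubated at 35 °C. Drug-free blank included; each assay run three times; MIC recorded.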

[2] = tested on: Proteus mirabilis; assay: Antibacterial activity against Proteus mirabilis ATCC 25933 at < 100 ug/mL by agar dilution method; type: functional, organism-based; how it was run: as §1
[3] = tested on: Aspergillus flavus; assay: Antifungal activity against Aspergillus flavus ATCC 9170 by agar dilution method; type: functional, organism-based
How it was run: (§2)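 Filamentous fungi (hyalohyphomycetes, dermatophytes) were grown on SDA. Spore suspensions were set to 1.0–5.0 × 10^6 spores/mL by hemocytometer count. 1 µL was inoculated onto 1 mL SDA slants holding compound at 10–100 µg/mL (two-fold DMSO dilutions, final DMSO ≤2%), then incubated at 28–30 °C. Drug-free blank and ketoconazole control included; repeated three times; MIC determined.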

[4] = tested on: Aspergillus niger; assay: Antifungal activity against Aspergillus niger ATCC 9092 by agar dilution method; type: functional, organism-based; how it was run: as §2
[5] = tested on: Microsporum canis; assay: Antifungal activity against Microsporum canis C112 by agar dilution method; type: functional, organism-based; how it was run: as §2
[6] = tested on: Candida albicans; assay: Antifungal activity against Candida albicans ATCC 10231 by agar dilution method; type: functional, organism-based
How it was run: (§3)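 Yeasts were grown on Sabouraud dextrose agar and adjusted to 1.0–5.0 × 10^6 cell/mL (0.5 McFarland). Agar dilution used 1 mL SDA slants holding two-fold DMSO dilutions of compound at 10–100 µg/mL, with final DMSO ≤2%. 1 µL of inoculum was added per slant, then incubated at 35 °C. Drug-free blank and ketoconazole positive control included; triplicate runs; MIC read.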

[7] = tested on: Pichia kudriavzevii; assay: Antifungal activity against Candida krusei ATCC 6582 by agar dilution method; type: functional, organism-based; how it was run: as §3
[8] = tested on: Staphylococcus saprophyticus; assay: Antibacterial activity against Staphylococcus saprophyticus ATCC 35552 at < 100 ug/mL by agar dilution method; type: functional, organism-based; how it was run: as §1
[9] = tested on: Streptococcus agalactiae; assay: Antibacterial activity against Streptococcus agalactiae ATCC 13813 at < 100 ug/mL by agar dilution method; type: functional; how it was run: as §1
[10] = tested on: Pseudomonas aeruginosa; assay: Antibacterial activity against Pseudomonas aeruginosa ATCC 27853 at < 100 ug/mL by agar dilution method; type: functional, organism-based; how it was run: as §1
[11] = tested on: Staphylococcus aureus; assay: Antibacterial activity against Staphylococcus aureus ATCC 6538P at < 100 ug/mL by agar dilution method; type: functional, organism-based; how it was run: as §1
[12] = tested on: Aspergillus fumigatus; assay: Antifungal activity against Aspergillus fumigatus ATCC 26934 by agar dilution method; type: functional; how it was run: as §2
[13] = tested on: Cryptococcus neoformans; assay: Antifungal activity against Cryptococcus neoformans ATCC 32264 by agar dilution method; type: functional; how it was run: as §3
[14] = tested on: Nannizzia gypsea; assay: Antifungal activity against Microsporum gypseum C115 by agar dilution method; type: functional; how it was run: as §2
[15] = tested on: Rhizopus; assay: Antifungal activity against Rhizopus CL35 by agar dilution method; type: functional; how it was run: as §2
[16] = tested on: Trichophyton mentagrophytes; assay: Antifungal activity against Trichophyton mentagrophytes ATCC 9972 by agar dilution method; type: functional; how it was run: as §2
[17] = tested on: Trichophyton rubrum; assay: Antifungal activity against Trichophyton rubrum C137 by agar dilution method; type: functional; how it was run: as §2
[18] = tested on: Bacillus cereus; assay: Antibacterial activity against Bacillus cereus ATCC 14579 at < 100 ug/mL by agar dilution method; type: functional; how it was run: as §1
[19] = tested on: Bacillus subtilis; assay: Antibacterial activity against Bacillus subtilis ATCC 23858 at < 100 ug/mL by agar dilution method; type: functional, organism-based; how it was run: as §1
[20] = tested on: Enterobacter cloacae; assay: Antibacterial activity against Enterobacter cloacae ATCC 35030 at < 100 ug/mL by agar dilution method; type: functional, organism-based; how it was run: as §1
[21] = tested on: Escherichia coli; assay: Antibacterial activity against Escherichia coli ATCC 11775 at < 100 ug/mL by agar dilution method; type: functional, organism-based; how it was run: as §1
[22] = Toxicity in Artemia salina assessed as mortality after 24 hrs; type: organism-based; conditions: in vivo
How it was run: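 Artemia salina hatched at pH 9.0 (Na2CO3), 25 °C, strong aeration, continuous light (2000 Lux). Phototropic nauplii were collected about 12 h after hatching, and groups of 10 were exposed per well to various compound concentrations for 24 h. Survivors were counted and % deaths calculated.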

[23] = tested on: Mus musculus; assay: Antinociceptive activity in Swiss mouse assessed as inhibition of acetic acid-induced writhing at 10 mg/kg, ip administered 30 mins before acetic acid challenge measured after 20 mins relative to control; type: functional; conditions: route intraperitoneal
How it was run: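 Mice were given 10 mg/kg i.p. in Tween 80/0.9% NaCl (Tween ≤5%) 30 min before i.p. 0.6% acetic acid, at 20–22 °C. Abdominal constrictions plus hind-limb stretching were counted cumulatively over 20 min in individual funnels. Groups of six, randomized and blinded. Inhibition was calculated versus vehicle controls (10 ml/kg i.p.); ANOVA with Dunnett's test.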

[24] = tested on: Mus musculus; assay: Antinociceptive activity in Swiss mouse assessed as inhibition of formalin-induced paw licking activity at 10 mg/kg, ip administered 30 mins before formalin challenge measured after 5 mins; type: functional; conditions: route intraperitoneal
How it was run: (§4)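 Formalin test in mice pretreated i.p. with vehicle or 10 mg/kg test agent 30 min before formalin injection. Animals were acclimatized 5 min in a glass cylinder with an angled mirror. Licking time was recorded for the early phase (0–5 min) and the late phase (15–30 min) after formalin. Values are mean ± S.E.M.; ANOVA with Dunnett's test.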

[25] = tested on: Mus musculus; assay: Antinociceptive activity in Swiss mouse assessed as inhibition of formalin-induced paw licking activity at 10 mg/kg, ip administered 30 mins before formalin challenge measured after 15 to 30 mins; type: functional; conditions: route intraperitoneal; how it was run: as §4
[26] = tested on: Mus musculus; assay: Antinociceptive activity in Swiss mouse assessed as inhibition of acetic acid-induced abdominal contraction at 0.1 to 100 mg/kg, ip administered 30 mins before acetic acid challenge measured after 20 mins relative to control; type: functional, Abdominal cavity; conditions: dose mg/kg 0.1-100; route intraperitoneal
How it was run: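 Writhing dose-response in mice: compounds at 0.1–10 mg/kg and standard drugs at 10–100 mg/kg, i.p. in Tween 80/saline, 30 min before i.p. 0.6% acetic acid. Constrictions and stretches were counted for 20 min at 20–22 °C, with six to eight animals per group. ID50 (dose halving the response versus control) was given as geometric mean with 95% confidence limits.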

Row | SMILES | Activity [1] | Activity [2] | Activity [3] | Activity [4] | Activity [8] | Activity [9] | Activity [10] | Activity [11] | MIC [12] | MIC [13] | MIC [14] | MIC [15] | MIC [16] | MIC [17] | Activity [18] | Activity [19] | Activity [20] | Activity [21] | LC50 at 24 h [22] | inhibition in vivo at 10 mg/kg [23] | further results
1 | Cc1c(N2C(=O)C(Cl)=C(NCc3ccccc3)C2=O)c(=O)n(-c2ccccc2)n1C | inactive | inactive | Active | Active | inactive | inactive | inactive | inactive | 100 µg/mL (≈ 236 µM) | 40 µg/mL (≈ 94.6 µM) | > 100 µg/mL | > 100 µg/mL | 100 µg/mL (≈ 236 µM) | 100 µg/mL (≈ 236 µM) | inactive | inactive | inactive | inactive | > 1000 µg/mL | 35.4% | Activity [5]: Active; Activity [6]: Active; Activity [7]: Active
2 | Cc1c(N2C(=O)C(Cl)=C(Nc3ccc(Cl)c(Cl)c3)C2=O)c(=O)n(-c2ccccc2)n1C | inactive | inactive | Active | Active | inactive | inactive | inactive | inactive | > 100 µg/mL | > 100 µg/mL | 100 µg/mL (≈ 209 µM) | 80 µg/mL (≈ 167 µM) | > 100 µg/mL | > 100 µg/mL | inactive | inactive | inactive | inactive | > 1000 µg/mL | 75% | Activity [5]: Active; Activity [6]: Active; Activity [7]: Active
3 | CCc1ccc(NC2=C(Cl)C(=O)N(c3c(C)n(C)n(-c4ccccc4)c3=O)C2=O)cc1 | inactive | inactive | Active | Active | inactive | inactive | inactive | inactive | > 100 µg/mL | > 100 µg/mL | 100 µg/mL (≈ 229 µM) | > 100 µg/mL | > 100 µg/mL | > 100 µg/mL | inactive | inactive | inactive | inactive | > 1000 µg/mL | 49.5% | Activity [5]: Active; Activity [6]: Active; Activity [7]: Active
4 | Cc1c(N2C(=O)C(Cl)=C(Nc3ccccc3)C2=O)c(=O)n(-c2ccccc2)n1C | inactive | inactive | Active | Active | inactive | inactive | inactive | inactive | > 100 µg/mL | > 100 µg/mL | > 100 µg/mL | 80 µg/mL (≈ 196 µM) | > 100 µg/mL | > 100 µg/mL | inactive | inactive | inactive | inactive | > 1000 µg/mL | 71.6% | Activity [5]: Active; Activity [6]: Active; Activity [7]: Active
5 | CC(=O)Oc1ccccc1C(=O)O [ASPIRIN] |  |  |  |  |  |  |  |  |  |  |  |  |  |  |  |  |  |  |  | 35% | inhibition in vivo at 10 mg/kg [24]: 16%; inhibition in vivo at 10 mg/kg [25]: 45%; inhibition (INH) [26]: 83%
6 | Cc1c(N2C(=O)C(Cl)=C(Nc3cccc(Cl)c3)C2=O)c(=O)n(-c2ccccc2)n1C | inactive | inactive |  |  | inactive | inactive | inactive | inactive |  |  |  |  |  |  | inactive | inactive | inactive | inactive | 86.2 µg/mL (≈ 195 µM) | 38.9% | 
7 | Cc1c(N(C)CS(=O)(=O)[O-])c(=O)n(-c2ccccc2)n1C.[Na+] [DIPYRONE SODIUM] |  |  |  |  |  |  |  |  |  |  |  |  |  |  |  |  |  |  |  | 33% | inhibition (INH) [26]: 54%
8 | CC(=O)N1CCN(c2ccc(OCC3COC(Cn4ccnc4)(c4ccc(Cl)cc4Cl)O3)cc2)CC1 (stereo not drawn) [KETOCONAZOLE] |  |  |  |  |  |  |  |  | 7 µg/mL (≈ 13.2 µM) | 5 µg/mL (≈ 9.41 µM) | 6 µg/mL (≈ 11.3 µM) | 15 µg/mL (≈ 28.2 µM) | 8 µg/mL (≈ 15.1 µM) | 3 µg/mL (≈ 5.65 µM) |  |  |  |  |  |  | 
9 | COc1ccc(NC2=C(Cl)C(=O)N(c3c(C)n(C)n(-c4ccccc4)c3=O)C2=O)cc1 | inactive | inactive |  |  | inactive | inactive | inactive | inactive |  |  |  |  |  |  | inactive | inactive | inactive | inactive | > 1000 µg/mL | 31.2% | 
